Measured values: ChEMBL document CHEMBL1153061, “Synergism of virtual screening and medicinal chemistry: identification and optimization of allosteric antagonists of metabotropic glutamate receptor 1” (Bioorg Med Chem, 2009)
Calls of active or inactive are those of the source. No cut-off for these calls is given here.

Assays:
[1] = molecular target: T1, Metabotropic glutamate receptor 1 (Rattus norvegicus, UniProt P23385); assay: Displacement of [3H]E-3-(2-chloro-8-methylquinolin-3-yl)-1-(thiophen-2-yl)prop-2-en-1-one from mGluR1 in rat cerebellar membrane after 14 to 16 hrs by scintillation counting; format: cell membranes, Cerebellum
[2] = molecular target: T1, Metabotropic glutamate receptor 1; assay: Allosteric antagonist activity at mGluR1 in Sprague-Dawley rat cerebellar granule cells assessed as accumulation of [3H]inositol phosphate by liquid scintillation counting; format: functional
Procedure, shortened: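 Cerebellar granule cells from P8 Sprague Dawley rats grown in BEM with 10% foetal calf serum and 2 mM glutamine. At 6 DIV switched to inositol-free DMEM with [3H]-myo-inositol (0.5 µCi/100 µl/well) for 48 h. Cells preincubated 15 min at 37 °C in Locke's buffer (20 mM LiCl, pH 7.4), then 45 min with agonists/test ligands. Lysed with 0.1 M HCl 10 min on ice. Inositol phosphates isolated on formate columns, eluted with 1 M ammonium formate/0.1 M formic acid, counted by liquid scintillation.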

[3] = molecular target: Metabotropic glutamate receptor 5 (Rattus norvegicus, UniProt P31424); assay: Displacement of [3H]MPEP from mGluR5 in rat cortical membrane after 60 mins by liquid scintillation counting; format: cell membranes
Procedure, shortened: (§1)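 Rat cortical membranes, 125–250 µg protein, incubated with 5 nM [3H]-MPEP (50.2 Ci/mmol) and varying concentrations of test agent. Filters rinsed, and bound radioactivity counted by liquid scintillation.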

[4] = organism: Rattus norvegicus; assay: Selectivity ratio of Ki for mGluR5 in rat cortical membrane to Ki for mGluR1 in rat cerebellar membrane; format: cell membranes
[5] = molecular target: Metabotropic glutamate receptor 5 (Rattus norvegicus) (UniProt P31424); assay: Binding affinity to GluR5 in rat cortical membrane up to 10 uM; format: cell membranes; procedure, shortened: as §1
[6] = molecular target: Metabotropic glutamate receptor 1 (Homo sapiens, UniProt Q13255); assay: Binding affinity to human GluR1 by FLIPR assay
[7] = Solubility in water; format: physicochemical; settings: buffer

Chain of Metabotropic glutamate receptor 5 (P31424 whole entry): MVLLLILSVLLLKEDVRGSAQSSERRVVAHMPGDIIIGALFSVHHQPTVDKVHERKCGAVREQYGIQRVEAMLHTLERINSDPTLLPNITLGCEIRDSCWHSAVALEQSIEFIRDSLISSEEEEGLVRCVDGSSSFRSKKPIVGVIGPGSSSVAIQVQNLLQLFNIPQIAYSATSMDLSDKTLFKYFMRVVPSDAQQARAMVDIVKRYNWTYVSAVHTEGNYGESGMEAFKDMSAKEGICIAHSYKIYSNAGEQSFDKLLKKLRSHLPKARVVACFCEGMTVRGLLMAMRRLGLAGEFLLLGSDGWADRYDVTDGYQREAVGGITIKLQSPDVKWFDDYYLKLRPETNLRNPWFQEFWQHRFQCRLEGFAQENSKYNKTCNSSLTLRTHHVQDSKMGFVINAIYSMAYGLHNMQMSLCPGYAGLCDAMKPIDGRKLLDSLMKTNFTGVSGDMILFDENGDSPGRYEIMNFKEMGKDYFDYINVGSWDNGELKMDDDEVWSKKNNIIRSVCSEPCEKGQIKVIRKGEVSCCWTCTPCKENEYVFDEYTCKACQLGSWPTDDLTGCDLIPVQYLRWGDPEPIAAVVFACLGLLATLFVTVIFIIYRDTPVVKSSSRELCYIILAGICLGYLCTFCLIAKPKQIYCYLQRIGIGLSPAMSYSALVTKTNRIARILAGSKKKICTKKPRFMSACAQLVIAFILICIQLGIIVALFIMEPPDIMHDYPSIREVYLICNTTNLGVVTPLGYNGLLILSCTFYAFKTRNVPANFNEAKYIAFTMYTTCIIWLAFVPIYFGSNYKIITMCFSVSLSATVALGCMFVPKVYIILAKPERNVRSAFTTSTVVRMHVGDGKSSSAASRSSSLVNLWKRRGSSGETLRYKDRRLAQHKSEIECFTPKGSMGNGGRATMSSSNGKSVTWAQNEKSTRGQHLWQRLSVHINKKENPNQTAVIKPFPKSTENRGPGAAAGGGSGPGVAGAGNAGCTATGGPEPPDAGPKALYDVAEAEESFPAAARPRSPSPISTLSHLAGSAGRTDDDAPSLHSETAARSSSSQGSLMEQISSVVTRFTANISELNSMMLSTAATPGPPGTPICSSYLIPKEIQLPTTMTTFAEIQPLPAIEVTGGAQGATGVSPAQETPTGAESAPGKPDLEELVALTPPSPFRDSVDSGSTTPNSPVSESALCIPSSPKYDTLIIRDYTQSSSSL
T1 sequence (P23385 whole entry): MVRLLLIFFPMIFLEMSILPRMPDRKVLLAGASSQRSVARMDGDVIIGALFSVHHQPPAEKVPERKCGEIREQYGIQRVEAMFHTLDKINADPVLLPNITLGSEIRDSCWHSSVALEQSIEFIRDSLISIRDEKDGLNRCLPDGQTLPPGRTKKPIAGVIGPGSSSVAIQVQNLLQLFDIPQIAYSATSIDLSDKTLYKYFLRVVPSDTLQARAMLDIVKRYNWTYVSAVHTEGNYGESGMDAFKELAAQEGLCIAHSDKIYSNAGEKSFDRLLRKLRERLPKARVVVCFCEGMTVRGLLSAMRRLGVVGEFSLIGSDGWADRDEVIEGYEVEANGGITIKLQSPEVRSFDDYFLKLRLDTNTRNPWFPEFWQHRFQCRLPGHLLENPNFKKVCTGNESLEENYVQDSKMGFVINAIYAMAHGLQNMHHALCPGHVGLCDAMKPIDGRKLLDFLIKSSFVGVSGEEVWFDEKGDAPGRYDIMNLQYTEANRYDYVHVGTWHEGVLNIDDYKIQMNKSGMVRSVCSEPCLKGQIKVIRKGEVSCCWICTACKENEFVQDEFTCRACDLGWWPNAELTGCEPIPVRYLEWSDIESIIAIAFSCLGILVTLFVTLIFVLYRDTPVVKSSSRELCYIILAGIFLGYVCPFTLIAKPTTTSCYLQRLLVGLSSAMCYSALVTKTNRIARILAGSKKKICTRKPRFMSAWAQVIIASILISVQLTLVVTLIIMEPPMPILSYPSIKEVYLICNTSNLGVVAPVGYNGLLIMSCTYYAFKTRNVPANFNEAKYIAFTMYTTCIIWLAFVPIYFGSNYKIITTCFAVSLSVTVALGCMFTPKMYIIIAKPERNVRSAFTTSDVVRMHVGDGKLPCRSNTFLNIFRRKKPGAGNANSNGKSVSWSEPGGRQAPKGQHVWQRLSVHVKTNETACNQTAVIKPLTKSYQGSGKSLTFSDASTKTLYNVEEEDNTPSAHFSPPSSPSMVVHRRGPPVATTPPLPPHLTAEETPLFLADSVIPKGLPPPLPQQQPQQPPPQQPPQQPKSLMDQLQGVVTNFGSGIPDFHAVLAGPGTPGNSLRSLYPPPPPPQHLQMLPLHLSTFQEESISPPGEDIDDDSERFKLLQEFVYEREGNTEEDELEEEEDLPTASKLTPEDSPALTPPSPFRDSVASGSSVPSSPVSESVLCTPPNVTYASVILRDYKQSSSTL
Chain of Metabotropic glutamate receptor 5 (Rattus norvegicus) (P31424 21-1203 limits assumed): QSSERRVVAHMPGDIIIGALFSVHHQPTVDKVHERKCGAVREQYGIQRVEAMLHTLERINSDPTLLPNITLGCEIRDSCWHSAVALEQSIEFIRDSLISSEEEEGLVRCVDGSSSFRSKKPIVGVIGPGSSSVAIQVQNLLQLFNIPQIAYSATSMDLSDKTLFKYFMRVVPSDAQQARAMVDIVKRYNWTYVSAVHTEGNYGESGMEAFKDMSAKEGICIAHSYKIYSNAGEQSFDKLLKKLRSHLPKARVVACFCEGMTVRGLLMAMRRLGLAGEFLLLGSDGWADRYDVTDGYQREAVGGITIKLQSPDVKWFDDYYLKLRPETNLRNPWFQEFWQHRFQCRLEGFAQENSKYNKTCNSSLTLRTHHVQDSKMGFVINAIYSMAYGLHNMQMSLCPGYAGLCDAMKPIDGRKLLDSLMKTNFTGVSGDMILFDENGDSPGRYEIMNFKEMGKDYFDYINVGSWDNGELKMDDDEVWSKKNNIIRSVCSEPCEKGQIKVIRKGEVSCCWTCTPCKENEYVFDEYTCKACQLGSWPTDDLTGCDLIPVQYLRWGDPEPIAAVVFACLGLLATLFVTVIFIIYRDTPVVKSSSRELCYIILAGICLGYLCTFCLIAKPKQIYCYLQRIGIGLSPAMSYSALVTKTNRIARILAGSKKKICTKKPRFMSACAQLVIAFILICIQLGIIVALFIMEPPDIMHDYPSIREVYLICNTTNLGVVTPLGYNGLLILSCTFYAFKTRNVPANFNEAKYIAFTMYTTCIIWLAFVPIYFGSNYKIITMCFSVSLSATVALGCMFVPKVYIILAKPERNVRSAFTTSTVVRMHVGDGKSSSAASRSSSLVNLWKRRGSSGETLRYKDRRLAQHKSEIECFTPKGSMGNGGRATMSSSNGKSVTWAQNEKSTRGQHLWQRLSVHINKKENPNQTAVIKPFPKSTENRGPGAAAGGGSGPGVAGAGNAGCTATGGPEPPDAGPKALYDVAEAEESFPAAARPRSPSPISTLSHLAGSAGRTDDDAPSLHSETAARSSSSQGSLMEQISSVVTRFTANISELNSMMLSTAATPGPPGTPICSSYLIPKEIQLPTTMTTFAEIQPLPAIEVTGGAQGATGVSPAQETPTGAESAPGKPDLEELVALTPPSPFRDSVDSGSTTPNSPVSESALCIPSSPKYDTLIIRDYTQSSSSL
Chain of Metabotropic glutamate receptor 1 (Homo sapiens, UniProt Q13255) (Q13255 whole entry): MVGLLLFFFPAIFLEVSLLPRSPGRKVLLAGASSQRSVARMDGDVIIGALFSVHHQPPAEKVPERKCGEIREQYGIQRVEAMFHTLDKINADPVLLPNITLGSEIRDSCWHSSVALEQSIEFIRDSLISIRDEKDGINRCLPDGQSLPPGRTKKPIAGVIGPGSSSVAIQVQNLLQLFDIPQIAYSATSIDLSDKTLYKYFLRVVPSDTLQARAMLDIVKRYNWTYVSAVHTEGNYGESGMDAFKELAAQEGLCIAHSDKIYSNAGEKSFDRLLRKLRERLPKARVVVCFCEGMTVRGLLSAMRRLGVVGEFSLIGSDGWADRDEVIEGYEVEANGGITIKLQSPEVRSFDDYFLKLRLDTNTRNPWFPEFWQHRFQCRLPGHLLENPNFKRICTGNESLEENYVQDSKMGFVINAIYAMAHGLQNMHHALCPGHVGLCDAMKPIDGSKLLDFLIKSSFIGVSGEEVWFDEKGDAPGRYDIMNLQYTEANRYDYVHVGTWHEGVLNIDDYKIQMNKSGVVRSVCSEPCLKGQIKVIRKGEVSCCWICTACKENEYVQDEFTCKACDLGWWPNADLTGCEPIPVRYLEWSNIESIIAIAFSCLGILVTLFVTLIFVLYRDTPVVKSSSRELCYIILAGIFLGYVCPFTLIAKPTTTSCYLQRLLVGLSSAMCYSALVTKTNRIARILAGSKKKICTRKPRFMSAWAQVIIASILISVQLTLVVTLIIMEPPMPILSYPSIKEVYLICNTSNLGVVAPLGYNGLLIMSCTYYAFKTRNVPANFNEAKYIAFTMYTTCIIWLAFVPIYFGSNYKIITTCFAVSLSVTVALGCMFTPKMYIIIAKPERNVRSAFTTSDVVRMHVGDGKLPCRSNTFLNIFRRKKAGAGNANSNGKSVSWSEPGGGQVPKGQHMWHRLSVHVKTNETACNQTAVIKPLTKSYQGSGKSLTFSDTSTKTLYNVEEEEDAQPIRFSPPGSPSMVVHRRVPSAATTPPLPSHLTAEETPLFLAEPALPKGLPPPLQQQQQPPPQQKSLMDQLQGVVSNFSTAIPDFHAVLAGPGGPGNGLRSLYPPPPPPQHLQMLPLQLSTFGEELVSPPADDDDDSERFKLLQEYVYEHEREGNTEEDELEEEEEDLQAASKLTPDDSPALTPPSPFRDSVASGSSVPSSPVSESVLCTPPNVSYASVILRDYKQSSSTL

Structure (SMILES) | Ki [1] [µM] | IC50 [2] [µM] | Ki [3] [µM] | Ratio Ki [4] | Activity [5] | Ki [6] [µM] | solubility [7]
Cc1ccc2cc(/C=C/C(=O)c3cccs3)c(Cl)nc2c1 | 17.2 | 2.97 | > 100 |  |  |  | 
Cc1cccc2cc(/C=C/C(=O)c3ccccc3)c(Cl)nc12 | > 40 | 8.5 | > 100 |  |  |  | 
COc1ccc(/C=C/C(=O)C23CC4CC(CC(C4)C2)C3)cc1C | 0.294 |  | 5.15 | 17.5 |  |  | 
O=C(c1ccc(Cl)cc1)c1ccc2c(c1)CCCCO2 | > 40 | > 40 |  |  |  |  | 
CC(=O)c1ccc(OC(=O)c2ccc(-c3ccccc3)cc2)cc1 | > 40 | > 40 |  |  |  |  | 
COc1ccc(-c2cc(C)nc(-c3ccc(OC)c(Br)c3)c2)cc1Br | > 40 | > 40 |  |  |  |  | 
O=C(c1ccccc1)c1ccc(/N=C/c2ccc(Br)cc2)cc1 | > 40 | > 40 |  |  |  |  | 
O=C(/C=C/c1cnc2ccccc2c1)C1CC1 | > 100 |  | > 100 |  |  |  | 
COc1ccc(C(=O)/C=C/c2ccc(OC3CSC3)cc2)cc1 | > 40 | > 40 |  |  |  |  | 
CC(CC(=O)c1ccc2c(c1)OCCO2)c1ccccc1 (configuration not stated) | 36.2 | 10.6 |  |  |  |  | 
COc1ccc(C2CC2C(=O)C23CC4CC(CC(C4)C2)C3)cn1 (configuration not stated) | 0.304 |  | 18.4 | 60.5 |  |  | 
O=c1cc(-c2ccccc2)c2ccc(OCc3cccc(Oc4ccccc4)c3)cc2o1 | > 40 | > 40 |  |  |  |  | 
O=C(C1CC1c1cccnc1)C12CC3CC(CC(C3)C1)C2 (configuration not stated) | 7.04 |  | 22.9 | 3.26 |  |  | 
O=C(/C=C/c1ccc(Cl)cc1)c1ccc(Oc2ccccc2)cc1 | > 40 | 30 |  |  |  |  | 
O=c1cc(-c2ccccc2)c2cc(Cl)c(OCc3ccc(F)cc3)cc2o1 | > 40 | > 40 |  |  |  |  | 
O=C(C1CC1c1ccc(N2CCOCC2)nc1)C12CC3CC(CC(C3)C1)C2 (configuration not stated) | 0.024 |  | 27.8 | 1160 |  | 0.11 | Soluble
COc1ccc(C(=O)c2ccc(C(=O)c3ccc(C)c(OC)c3)cc2)cc1C | > 40 | > 40 |  |  |  |  | 
Cc1ccc2nc(Cl)c(/C=C/C(=O)c3cccs3)cc2c1 | 9.93 | 0.74 | > 100 |  |  |  | 
CCCCOc1ccc(-c2nnc(-c3ccc(-c4ccccc4)cc3)s2)cc1 | > 40 | 28.4 |  |  |  |  | 

Other lines, results leading:

Ki [1] [µM] | IC50 [2] [µM] | Ki [3] [µM] | Ratio Ki [4] | Activity [5] | Ki [6] [µM] | solubility [7] | Structure (SMILES)
> 40 | > 40 | > 100 |  |  |  |  | Cc1ccc2cc(/C=C/C(=O)c3c(C)coc3C)c(Cl)nc2c1
> 40 | 20.5 | > 100 |  |  |  |  | COc1ccc(C(=O)/C=C/c2cc3cc(C)ccc3nc2Cl)cc1
> 40 | 23.9 |  |  |  |  |  | CCCCCCc1cc2c3c(c(=O)oc2cc1OC)CCC3
0.137 |  | > 100 | > 730 | inactive |  |  | O=C(C1CC1c1cnc2ccccc2c1)C12CC3CC(CC(C3)C1)C2 (configuration not stated)
5.23 |  | 30.6 | 5.9 |  |  |  | CC(C)(C)C(=O)/C=C/c1cnc2ccccc2c1
> 40 | > 40 |  |  |  |  |  | CCOc1ccc(C(=O)/C=C/c2ccc(OCc3ccc(Cl)cc3Cl)cc2)cc1
> 40 | > 40 |  |  |  |  |  | CCCCC1CCC(C(=O)Oc2ccc(C(C)=O)cc2)CC1 (configuration not stated)
> 40 | 22.5 |  |  |  |  |  | CCCCCc1ccc(-c2ccc(OC(=O)C3CCC(CC)CC3)cc2)nc1 (configuration not stated)
9.18 | 1.7 | > 100 |  |  |  |  | Cc1ccc2nc(Cl)c(/C=C/C(=O)c3ccccc3)cc2c1
0.641 |  | 6.23 | 9.72 |  |  |  | O=C(/C=C/c1ccc2c(c1)OCCO2)C12CC3CC(CC(C3)C1)C2
> 40 | 23.9 |  |  |  |  |  | O=c1cc(-c2ccccc2)c2ccc(OCc3ccc(F)cc3)cc2o1
> 40 | 39.3 | > 100 |  |  |  |  | COc1ccc(C(=O)/C=C/c2cc3ccc(C)cc3nc2Cl)cc1
> 40 | > 40 |  |  |  |  |  | CCn1c2ccccc2c2cc(/C=N/c3ccc(C)c(F)c3)ccc21
> 40 | > 40 |  |  |  |  |  | CC(Oc1ccc2c(c1)oc(=O)c1ccccc12)c1ccccc1 (configuration not stated)
> 40 | 15.3 |  |  |  |  |  | Cc1ccc(C(=O)c2ccc(Oc3ccccc3)cc2)cc1C
0.021 |  | 0.807 | 29.9 |  |  |  | O=C(/C=C/c1cnc2ccccc2c1)C12CC3CC(CC(C3)C1)C2
> 40 | > 40 |  |  |  |  |  | CCCCCCOc1ccc(C(=O)Oc2ccc(C3CCCCC3)cc2)cc1
> 40 | > 40 |  |  |  |  |  | COc1cc2c(cc1OC)C(Cc1ccccc1)=NC(C)(C)C2
